Experiments:
[1] = tested on: Macrophage; test: Inhibition of nitric oxide production in lipopolysaccharide-activated ddY mouse macrophages at 100 uM relative to control; assay type: functional
Method in brief: (§1)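 Peritoneal macrophages from male ddY mice given 4% thioglycolate i.p. 4 days earlier, plated at 5 × 10^5 cells/well in RPMI 1640 with 5% FCS, 1 h at 37 °C; adherent cells (>95% macrophages) then cultured 20 h with 10 µg/mL LPS plus compound (1-100 µM, DMSO final 0.5%). Nitrite in medium measured by Griess reagent; % inhibition versus LPS-only control, IC50 read graphically, N = 4.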

[2] = tested on: Macrophage; test: Inhibition of nitric oxide production in lipopolysaccharide-activated ddY mouse macrophages at 3 uM relative to control; assay type: functional; method in brief: as §1
[3] = tested on: Macrophage; test: Inhibition of nitric oxide production in lipopolysaccharide-activated ddY mouse macrophages at 30 uM relative to control; assay type: functional; method in brief: as §1
[4] = tested on: Macrophage; test: Inhibition of nitric oxide production in lipopolysaccharide-activated ddY mouse macrophages at 1 uM relative to control; assay type: functional; method in brief: as §1
[5] = Toxicity in lipopolysaccharide-activated ddY mouse macrophages at 100 uM by MTT method; assay type: cell-based; details: macrophage
Method in brief: (§2)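 Peritoneal exudate cells from male ddY mice given 4% thioglycolate i.p. 4 days earlier, plated at 5 × 10^5 cells/well in RPMI 1640 with 5% FCS, 1 h at 37 °C. Non-adherent cells washed off. Adherent macrophages exposed to 10 µg/mL LPS plus compound (DMSO, final 0.5%) for 20 h. MTT added for 4 h, formazan dissolved in 2-propanol/0.04 M HCl, read at 570 nm (ref 655 nm). N=4.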

[6] = tested on: Macrophage; test: Inhibition of nitric oxide production in lipopolysaccharide-activated ddY mouse macrophages at 10 uM relative to control; assay type: functional; method in brief: as §1
[7] = Toxicity in lipopolysaccharide-activated ddY mouse macrophages by MTT method; assay type: cell-based; details: macrophage
Method in brief: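 Thioglycolate-elicited ddY mouse peritoneal macrophages were treated for 20 h with 10 µg/mL LPS plus compound (1-100 µM, 0.5% DMSO final). MTT (5 mg/mL in PBS) was then added for 4 h, and formazan was dissolved in 2-propanol with 0.04 M HCl. Absorbance was read at 570 nm (reference 655 nm), N = 4.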

[8] = Toxicity in lipopolysaccharide-activated ddY mouse macrophages at 30 uM by MTT method; assay type: cell-based; details: macrophage; method in brief: as §2
[9] = Inhibition of NOS; method in brief: as §1

IC50 [9]	Compound	inhibition at 100 µM [1]	inhibition at 3 µM [2]	inhibition at 30 µM [3]	inhibition at 1 µM [4]	Activity [5]	inhibition at 10 µM [6]	Activity [7]	Activity [8]
	Cc1c(O)cc2c(c1O)C(=O)c1ccc(O)cc1C2=O	99.6%	7.9%	99.5%	4.9%	Toxic	37.5%		
	CC(=O)OC[C@@]12CC[C@@]3(C)[C@H]4C(=CC[C@]3(C)[C@H]1[C@H](OC(C)=O)C[C@H]2C(C)C)[C@@]1(C)CC[C@H](OC(C)=O)C(C)(C)[C@@H]1C[C@@H]4OC(C)=O	6.6%	10.6%	0%	5.3%		-1.2%		
	CC(=O)OC[C@@]12CC[C@@]3(C)[C@H]4C(=CC[C@]3(C)[C@H]1[C@H](O)C[C@H]2C(C)C)[C@@]1(C)C[C@@H](O)C(=O)C(C)(C)[C@@H]1C[C@@H]4O	15.4%	-1.5%	-5.8%	-1.1%		0%		
	CC(=O)OC[C@@]12CC[C@@]3(C)[C@H]4C(=CC[C@]3(C)[C@H]1[C@H](O)C[C@H]2C(C)C)[C@@]1(C)CC[C@H](O)C(C)(C)[C@@H]1C[C@@H]4O	25.5%	11.1%	-7.4%	5.2%	Toxic	4.7%		
	CC(C)[C@@H]1C[C@@H](O)[C@H]2[C@@]1(CO)CC[C@@]1(C)[C@H]3C(=CC[C@]21C)[C@@]1(C)C[C@@H](O)C(=O)C(C)(C)[C@@H]1C[C@@H]3O	40.3%	-10.3%	1.8%	-9.6%		2.1%		
	CC(=O)OC[C@@]12CC[C@@]3(C)[C@H]4C(=CC[C@]3(C)[C@H]1[C@H](O)C[C@H]2C(C)C)[C@@]1(C)C[C@@H](O)[C@H](O)C(C)(C)[C@@H]1C[C@@H]4O	76.5%	5.3%	-11.1%	17%		4.3%	Non-toxic	
	CC(=O)OC[C@@]12CC[C@@]3(C)[C@H]4C(=CC[C@]3(C)[C@H]1[C@H](OC(C)=O)C[C@H]2C(C)C)[C@@]1(C)C[C@@H](OC(C)=O)[C@H](OC(C)=O)C(C)(C)[C@@H]1C[C@@H]4OC(C)=O	28.4%	9.5%	25.5%	7.7%		18.7%		
	COc1cc(O)cc(OC)c1C(=O)O	28%	9.3%	7.2%	9.5%		7.5%		
	CC(=O)OC[C@@]12CC[C@@]3(C)[C@H]4C(=CC[C@]3(C)[C@H]1[C@H](O)C[C@H]2C(C)C)[C@@]1(C)C[C@@H](OC(C)=O)[C@H](O)C(C)(C)[C@@H]1C[C@@H]4O	77.1%	21.3%	-7.9%	20.2%		-12%	Non-toxic	
	CC(=O)OC[C@@]12CC[C@@]3(C)[C@H]4C(=CC[C@]3(C)[C@H]1[C@H](OC(C)=O)C[C@H]2C(C)C)[C@@]1(C)C[C@@H](OC(C)=O)C(=O)C(C)(C)[C@@H]1C[C@@H]4OC(C)=O	23%	7.3%	18.7%	1.7%		12.5%		
	COc1cc(C[C@@H](CO)[C@H](CO)Cc2ccc(O)c(OC)c2)ccc1O [(+)-SECOISOLARICIRESINOL]	-12.5%	-7.3%	0.9%	5.9%		6.5%		
	COc1cc([C@H]2c3cc(O)c(OC)cc3C[C@@H](CO)[C@@H]2CO)ccc1O [ISOLARICIRESINOL]	7.5%	-0.6%	5.1%	-0.2%		0.6%		
	COc1cc(C[C@H]2CO[C@H](c3ccc(O)c(OC)c3)[C@H]2CO)ccc1O [LARICIRESINOL]	11.9%	3%	-8.2%	4%		5.5%		
	CC(=O)O[C@@H]1C[C@]2(C)C3=CC[C@]4(C)[C@H]5[C@@H]6C[C@@H](C(C)C)[C@@]5(CC[C@@]4(C)[C@@H]3[C@@H](O)C[C@H]2C(C)(C)[C@H]1O[C@@H]1O[C@H](CO)[C@@H](O)[C@H](O)[C@H]1O)CO6 [RUBIANOSIDE I]	-3.2%	-0.3%	1.5%	5.1%		-8%		
	CC(C)[C@@H]1C[C@@H](O)[C@H]2[C@@]1(CO)CC[C@@]1(C)[C@H]3C(=CC[C@]21C)[C@@]1(C)CC[C@H](O)C(C)(C)[C@@H]1C[C@@H]3O [RUBIARBONOL A]	86.3%	4.2%	2.9%	6.3%	Toxic	-4.2%		Toxic
	CC(C)[C@@H]1C[C@@H](O)[C@H]2[C@@]1(CO)CC[C@@]1(C)[C@H]3C(=CC[C@]21C)[C@@]1(C)C[C@@H](O)[C@H](O)C(C)(C)[C@@H]1C[C@@H]3O [RUBIARBONOL F]	60.4%	7.9%	22%	9.6%	Toxic	15.4%		
	CC(C)[C@@H]1C[C@@H](O)[C@H]2[C@@]1(CO)CC[C@@]1(C)[C@H]3C(=CC[C@]21C)[C@@]1(C)CCC(=O)C(C)(C)[C@@H]1C[C@@H]3O [RUBIARBONONE B]	19.7%	-9.7%	16.9%	4.3%		-13.7%		
	CC(=O)OC[C@@]12CC[C@@]3(C)[C@H]4C(=CC[C@]3(C)[C@H]1[C@H](O)C[C@H]2C(C)C)[C@@]1(C)CCC(=O)C(C)(C)[C@@H]1C[C@@H]4O [RUBIARBONONE C]	90.3%	3.7%	8%	-2.1%	Toxic	-2.3%		
57 µM	CNC(=N)NCCC[C@H](N)C(=O)O [TILARGININE]	63.1%	10.3%	34.1%	5.9%		15%		
	COc1cc(C(=O)O)ccc1O [VANILLIC ACID]	5.9%	16.2%	-3.6%	5.9%		8.2%		
